Compounds with a hit are over-represented: about 1.8% of the library has one in this group of screens.
M4 ag: agonists of human muscarinic M4 receptor (CHRM4); AID 624127; activation, % at 3 µM; CHO-K1 hM4/Gqi5, Fluo-8 calcium fluorescence; vehicle 0%, full acetylcholine response 100%; P08173; 360,000 tested, 0.14% active;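 active = activation above the run mean over all test wells plus 3 SD, cut at about 32% in these data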;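 note: peak over basal fluorescence ratio per well then scaled between controls; 0% = DMSO wells and 100% = acetylcholine at EC100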
M4 PAM: CHRM4 positive allosteric modulation; P08173; CHO-K1 hM4/Gqi5, Fluo-8 calcium fluorescence, ACh EC20; 0% = ACh EC20, 100% = maximal ACh; activation, % at 3 µM; 360,000 tested, 0.4% active;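 active = activation above its plate's cutoff, the mean activation of sample wells plus 3 SD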
CHRM5 PAM: potentiates acetylcholine response at human M5 receptor; 360,000 tested, 0.3% active; CHO-K1 hM5, Fluo-8 calcium, ACh EC20 PAM; 0% = ACh EC20, 100% = ACh EC100; activation, % at 3 µM; P08912;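 active = activation above the run cutoff, the mean activation of all test compounds plus 3 SD, cut at about 18% in these data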
Target sequence (P08912 whole entry, looked up): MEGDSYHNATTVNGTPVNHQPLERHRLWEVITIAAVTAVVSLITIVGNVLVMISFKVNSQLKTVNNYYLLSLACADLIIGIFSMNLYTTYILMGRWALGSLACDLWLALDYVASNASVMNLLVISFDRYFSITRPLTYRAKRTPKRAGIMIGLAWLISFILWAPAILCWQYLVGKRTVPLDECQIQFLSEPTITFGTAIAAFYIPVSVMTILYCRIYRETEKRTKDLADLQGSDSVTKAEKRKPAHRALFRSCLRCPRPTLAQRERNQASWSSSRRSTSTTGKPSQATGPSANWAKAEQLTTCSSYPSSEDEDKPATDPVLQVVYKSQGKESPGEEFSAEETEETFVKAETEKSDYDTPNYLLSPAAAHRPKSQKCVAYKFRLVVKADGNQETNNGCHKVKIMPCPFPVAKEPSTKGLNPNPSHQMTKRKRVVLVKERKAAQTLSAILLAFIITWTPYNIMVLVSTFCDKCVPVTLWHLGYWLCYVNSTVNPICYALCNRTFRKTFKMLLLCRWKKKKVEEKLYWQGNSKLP
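system = human M5 receptor in CHO-K1 cells | compound = one concentration, 3 µM final (nominal) | schedule = Post-acetylcholine fluorescence recording 140 s | signal = Fluo-8 calcium dye fluorescence, kinetic read | benchmarks = low control EC20 acetylcholine (0%), high control EC100 acetylcholine (100%) | repeats = singlicate, one well per test compound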
CHRM4 antagonist: CHRM4 antagonism in calcium assay; P08173; CHO-hM4 cells, ACh EC80, Fluo-8 calcium fluorescence; inhibition, % at 3 µM; AID 624125; 360,000 tested, 0.73% active;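 active = inhibition above its plate's cutoff, the mean inhibition of sample wells plus 3 SD, cut at about 27% in these data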;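 note: 0% = acetylcholine EC80 with DMSO and 100% = DMSO without agonist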
M5 antag: blocks acetylcholine activation of human M5 receptor; CHO-hM5 cells, Fluo-8 calcium fluorescence, ACh EC80; inhibition, % at 3 µM; 360,000 tested, 0.59% active; AID 624040;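 active = inhibition above a per-plate cutoff, the mean of that plate's test compounds plus 3 SD, cut at about 27% in these data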;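 note: 0% = acetylcholine EC80 with DMSO and 100% = DMSO without agonist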
M5 ag: CHRM5 agonism in calcium assay; CHO-K1 hM5 cells, Fluo-8 calcium fluorescence; 0% DMSO wells, 100% maximal acetylcholine response; activation, % at 3 µM; 360,000 tested, 0.19% active;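 active = activation above the run's mean over test compounds plus 3 SD, cut at about 23% in these data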;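 note: signal is peak over basal fluorescence ratio across the kinetic read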
An asterisk follows results filed as active.

SMILES | M4 ag | M4 PAM | CHRM5 PAM | CHRM4 antagonist | M5 antag | M5 ag
Cc1nnsc1C(=O)N1CCCC(N2CCN(c3ccc(F)cc3)CC2)C1 (centres undefined) | 1 | 4 | 3 | 7 | 3 | -3
CC(=O)Nc1ccc(S(=O)(=O)N2CCCC2C(=O)Nc2ccc(F)cc2)cc1 (centres undefined) | 1 | 7 | 4 | 4 | -4 | -1
COc1ccc(Cc2c(-c3ccccc3)nc3c4ccccc4ccn23)c(C)c1 | 0 | -2 | 0 | 0 | 10 | -2
O=C(NCc1ccco1)c1nnc(Cc2ccc(F)cc2)o1 | 0 | -5 | -5 | 8 | 2 | 1
CCN(CC)CCNc1c(C)cc(CO)c(Cl)c1C | 0 | -3 | -3 | -7 | 6 | -2
Cc1ccc(C(C)C)cc1NC(=O)Nc1ccc([N+](=O)[O-])cc1 | 19 | -14 | -16 | 20 | 28* | 7
COCCCNc1nc(N)c([N+](=O)[O-])c(Nc2cc(OC)ccc2OC)n1 | 11 | 2 | 8 | -17 | 5 | 36*
CCOC(=O)C1CCCN(C(=S)Nc2cc(C)cc(C)c2)C1 (centres undefined) | 1 | 8 | -16 | -7 | 15 | 28*
COc1ccc(C(=O)CC(=O)C(=O)Nc2ccccc2Cl)cc1 | 2 | 3 | 13 | -9 | 1 | -4
CCOC(=O)C1=C(COC(=O)c2ccc(Cl)nc2)NC(=O)NC1C (centres undefined) | 3 | 4 | 2 | -13 | 4 | 3
CCc1sc(C(=O)Nc2ncccc2C)cc1C | 2 | 5 | 0 | 10 | 9 | 0
Cc1ccc(C)c(OCc2cc(C(=O)N(C)Cc3nccs3)no2)c1 | 6 | -4 | -8 | 9 | 28* | -4
Cc1cc(-n2cccn2)ccc1CN1CCN(CC(C)C)C(CCO)C1 (centres undefined) | 0 | -41 | -4 | 55* | -5 | -18
CCSC1=NSC2=NC(=O)/C(=C\c3coc4ccccc4c3=O)C(=N)N12 | 63* | -22 | -21 | 38* | 63* | 51*
C/C(=N/OC(=O)c1c(-c2c(Cl)cccc2Cl)noc1C)c1cnccn1 | 1 | -25 | -33 | 24 | 17 | -17
Cc1csc(/C(=N\O)c2csc(C)n2)n1 | 2 | 21* | 1 | -3 | 10 | 0
Nc1nc(N2CCN(c3ccccn3)CC2)nc2ccccc12 | 2 | -18 | -10 | 27* | 13 | -8
O=C(NC(NC(=S)Nc1cccc(Cl)c1)C(Cl)(Cl)Cl)OCc1ccccc1 (centres undefined) | 23 | -15 | -21 | 17 | 27* | 9
Cc1ccc(N2CCCn3c2cc(C)c(C#N)c3=O)cc1C | 0 | 9 | 3 | -2 | 5 | 0
CCN1/C(=C/C=C/c2sc3ccccc3[n+]2CC)Sc2ccccc21 | 11 | -9 | -12 | 16 | 18 | 3
O=C1NC[C@@H](CCCCN2C[C@H](Cc3ccccc3)N(CC3CCCCC3)C(=O)C2=O)N(CC2CCCCC2)C1=O | 59* | 7 | -3 | -12 | 3 | 11
Cc1cc(NC(=O)c2cccc([N+](=O)[O-])c2)no1 | 0 | 12 | 3 | -3 | 4 | 2
Cc1ccc2c(CC(=O)NC3CCS(=O)(=O)C3)coc2c1C (centres undefined) | 2 | 18* | 1 | 13 | 9 | -1
COc1ccc2c(c1)[C@H]1[C@H](CO2)[C@H](c2ccccc2)[C@]2(C)C(=O)Nc3ccc(C)cc3C(=O)N12 | 1 | -7 | -7 | -2 | 10 | -10
CCOc1cccc(-c2c(C(=O)N/N=C/c3cccnc3)nnn2-c2nonc2N)c1 | 5 | 7 | 3 | -2 | -6 | 3
SMILES | M4 ag | M4 PAM | CHRM5 PAM | CHRM4 antagonist | M5 antag | M5 ag
CC1=C(C(=O)N(C)C)CC(CC(=O)NCCCCc2ccccc2)C(=O)N1CCCN1CCCC1=O (centres undefined) | 1 | 22* | -10 | -15 | 7 | 0
COc1ccc(NC(=O)C2CCN(C(=O)c3cccs3)CC2)cc1OC | 0 | 3 | 0 | -6 | 4 | -6
S=C(NCc1ccco1)Nc1ccc(Cl)c(Cl)c1 | 16 | -15 | -14 | 9 | 25 | 4
CCn1c(COc2ccc(C)cc2)nnc1SCC(=O)C(C)(C)C | 2 | -2 | 2 | -9 | -5 | -1
Cc1ccc(-n2c(CSc3nc(C)cc(C)n3)nnc2SCC(=O)Nc2nccs2)cc1 | 3 | 25 | 9 | 38* | -6 | 4
O=C(Nc1ccc(CSc2ccccc2)cc1)c1ccco1 | 4 | 3 | 2 | -2 | -4 | -1
Cc1cc(C)c(C)c(S(=O)(=O)NCCCn2ccnc2)c1C | 2 | -1 | -8 | -1 | -8 | -25
C=CCNC(=S)Nc1ccc(Cl)cc1 | 2 | -1 | 5 | -9 | 6 | -1
OC(C#CCN1CCCC1)(c1ccccc1)c1ccccc1 | 1 | -18 | -17 | 98* | 99* | -7
CCO[C@H]1OC(C(=O)NCc2ccccc2)=C[C@@H](c2ccc3c(c2)OCO3)[C@@H]1CCCO | 19 | 10 | -4 | -18 | 3 | 25*
CN1/C(=C\C(=O)COC(=O)c2ccco2)C(C)(C)c2ccccc21 | 4 | -7 | 0 | -2 | 9 | -1
O=C(CCNC(=O)c1ccc([N+](=O)[O-])cc1)NNC(=O)c1ccccc1F | 0 | 26* | 1 | -11 | -3 | 1
O=C(Oc1ccc(Br)cc1C(=S)N1CCCC1)c1ccccc1Cl | 0 | 6 | 20* | 2 | -17 | -7
Cc1nc2ccc(NC(=O)c3cc(S(=O)(=O)N(C)c4ccccc4)ccc3Cl)cc2s1 | 20 | -21 | -16 | 7 | 29* | 12
CCN(c1ccc(C)cc1)S(=O)(=O)c1nnc(NC(=O)c2ccco2)s1 | 3 | 20* | -5 | -44 | -1 | -4
O=C(C[n+]1ccc(Cc2ccccc2)cc1)Nc1ccc([N+](=O)[O-])cc1Cl | 1 | -20 | -9 | 27* | 3 | -10
CN(C)CC1CC/C(=C\c2ccc(O)cc2)C1=O (centres undefined) | 8 | -3 | -8 | 39* | 10 | 3
COc1ccc2c(c1)OC[C@H]1[C@H]2N2C(=O)c3cc(C)ccc3NC(=O)[C@@]2(C)[C@H]1c1ccccc1 | 0 | -10 | 0 | 23 | -3 | 3
CCOc1ccccc1NC(=O)CSc1nnc(NC(=O)c2ccco2)s1 | 1 | 22* | 10 | 2 | -16 | -1
CC(C)N1CCN(Cc2cc(F)ccc2-n2cccn2)CC1CCO (centres undefined) | 0 | -1 | -5 | 7 | 7 | -6

Screening results: PubChem, The Scripps Research Institute Molecular Screening Center
